Screening data deposited in PubChem by several laboratories.
MEKK2mut PB1 HTS = signal of MEK5 binding to mutant human MEKK2 PB1 domain. actives 0.35% (n = 290,000). bead flow cytometry, Alexa488-MEK5 binding to MEKK2 mutant. percent response, % at 10 µM; in the data active = percent response above about 24%, passing the limit was not always enough
UBC13 polyUb = blocks human UBC13 polyubiquitin chain formation | inhibition, % at 20 µM | TR-FRET | AID 485273 | actives 0.47% (n = 330,000); in the data active = inhibition above about 45%, passing the limit was not always enough
Target sequence (P61088 whole entry, looked up): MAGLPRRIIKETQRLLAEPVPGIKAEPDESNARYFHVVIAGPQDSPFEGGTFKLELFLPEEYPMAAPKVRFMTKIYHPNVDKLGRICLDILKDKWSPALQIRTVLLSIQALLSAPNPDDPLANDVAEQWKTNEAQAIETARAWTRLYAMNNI
Apaf-1 inh = human Apaf-1 inhibition | O14727 | reconstituted apoptosome caspase-3 activity, DEVD-Rh110 fluorescence | inhibition, % at 20 µM | actives 0.71% (n = 330,000); active = inhibition of at least 40% at 20 µM
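Material: cell-free apoptosome with Apaf-1, procaspase-3 and caspase-9; Buffer or medium: Hepes pH 7.5 with detergent and BSA; Reagent: cytochrome c trigger plus (Z-DEVD)2-Rh110 caspase-3 substrate; Times: compound with Apaf-1, dATP, procaspase-3 30 min, then 50 min reaction, room temperature; Technique: Rh110 fluorescence intensity.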
MEKK3 PB1 HTS = modulators (inhibitors or enhancers) of MEK5 binding to human MEKK3 PB1 domain; bead-based flow cytometry, Alexa488-MEK5 binding to MEKK3; actives lie on both sides; 0 = blocked by unlabeled MEK5, 100 = vehicle; binding response (% of control), % at 10 µM; actives 1.4% (n = 290,000);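 active = binding response more than 3 SD above or below the average of its plate-row segment, actives on both sides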;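 note: Alexa488 bead fluorescence after subtracting the streptavidin-only scavenger bead signal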
MEKK2 WT-MEK5 = raises or lowers MEK5 binding to wildtype human MEKK2 PB1 domain; Q9Y2U5; bead flow cytometry, Alexa488-MEK5 binding to MEKK2 WT; actives lie on both sides; binding response (% of control), % at 10 µM; actives 1.1% (n = 290,000); in the data active = binding response below about 67% or above about 130%
MEKK2wt confirm = raises or lowers MEK5 binding to wildtype human MEKK2, retest. shares compounds with MEKK3 PB1 HTS. bead flow cytometry, Alexa488-MEK5 binding to MEKK2 WT; actives lie on both sides. binding response (% of control), % at 10 µM. actives 2.4% (n = 5,900). AID 1892; in the data active = binding response below about 16% or above about 210%; inactive = in between
MEKK2mut confirm = signal of MEK5 binding to mutant human MEKK2, retest; shares compounds with MEKK3 PB1 HTS; AID 1893; actives 2% (n = 5,900); bead flow cytometry, Alexa488-MEK5 binding to MEKK2 mutant; percent response, % at 10 µM; in the data active = percent response mostly above about 71%, no sharp cut-off; inactive = mostly below about 38%;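 note: higher means compound restores mutant binding toward wildtype level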
MEKK3-MEK5 inh = MEKK3-MEK5 PB1 inhibition, single concentration confirmation; bead flow cytometry, Alexa488-MEK5 binding to MEKK3; stronger effect = lower value; binding response (% of control), % at 10 µM; actives 1.8% (n = 5,900); shares compounds with MEKK3 PB1 HTS; AID 1894;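 active = binding response below 72% of control, or above a set upper limit, though filed actives all read lower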
Large screens that a line does not name were inactive (follow-up assays come after a bar, where shown); [ ] = another dose, or the depositor's remark. Only some compounds are listed: those with a hit (about 2.9% of all), similar ones and a draw of the others.

COC(=O)[C@]1(Cc2ccccc2)N[C@H](c2ccc(SC3CCCCC3)c(OC)c2)[C@@H]2C(=O)N(C)C(=O)[C@@H]21	none (no result: MEKK2mut PB1 HTS, MEKK3 PB1 HTS, MEKK2 WT-MEK5)
CCOc1ccc(N2CC(C(=O)Nc3nnc(Cc4ccccc4)s3)CC2=O)cc1 (stereo not given)	none
COc1ccc(CCN2C(=NC(C)=O)SC3CS(=O)(=O)CC32)cc1OC (stereo not given)	none
Cn1ncc(Cl)c1C(=O)N1CCN(S(=O)(=O)c2ccc(Cl)s2)CC1	none
CC1Cc2cc(/C(O)=C3/C(=O)C(=O)N(CCCn4ccnc4)C3c3ccncc3)ccc2O1 (stereo not given)	none
COc1ccc(CCNC(=O)CCc2cn(C)c3ccccc23)c(OC)c1OC	MEKK2mut PB1 HTS 27.0 | MEKK2wt confirm inactive | MEKK2mut confirm inactive | MEKK3-MEK5 inh inactive
Nc1[nH]n(-c2ccccc2)c(=O)c1N=Nc1ccc2c(c1)OCCO2	MEKK3 PB1 HTS 75[inhibitor] | MEKK2wt confirm inactive | MEKK2mut confirm inactive | MEKK3-MEK5 inh inactive
COc1cccc(CNC(=O)CCCCCn2c(=S)[nH]c3ccc(N4CCOCC4)cc3c2=O)c1	MEKK3 PB1 HTS 130.0 | MEKK2wt confirm inactive | MEKK2mut confirm inactive | MEKK3-MEK5 inh inactive
OC1(c2ccc(Cl)cc2)CCN(Cc2c[nH]c3ccccc23)CC1	MEKK2 WT-MEK5 151.0 | MEKK2wt confirm inactive | MEKK2mut confirm inactive | MEKK3-MEK5 inh inactive
CCOc1ccc(Cl)cc1/C=N/O	none
CC(C)COP(=O)(OCC(C)C)C(O)c1ccc2c(c1)OCO2 (stereo not given)	MEKK3 PB1 HTS 130.0 | MEKK2wt confirm inactive | MEKK2mut confirm inactive | MEKK3-MEK5 inh inactive
CCCN1CCC(=NNC(=O)CSc2cc(C)c(Br)cc2C)CC1	MEKK3 PB1 HTS 136 | MEKK2wt confirm inactive | MEKK2mut confirm inactive | MEKK3-MEK5 inh inactive
CC(C)n1cnc2c(Nc3ccc(C(=O)O)cc3)nc(Cl)nc21	none
S=C1N(c2ccccc2)C(c2ccc(Cl)cc2)N2CCCN12 (stereo not given)	none
C/C(=N\NC(=O)COc1cccc2ccccc12)c1cccs1	none
Cc1ccc(/C=C/C(=O)NCCCn2ccnc2)cc1	MEKK3 PB1 HTS 3.0[inhibitor], MEKK2 WT-MEK5 5.0[inhibitor] | MEKK2wt confirm inactive | MEKK2mut confirm inactive | MEKK3-MEK5 inh inactive
O=C(CN1CCCCC1)NC(=O)NC1CCCC1	none
O=C(OCCNc1nc(-c2ccccc2)nc2ccccc12)c1ccncc1	MEKK3 PB1 HTS 146.0 | MEKK2wt confirm inactive | MEKK2mut confirm inactive | MEKK3-MEK5 inh inactive
CC(C)c1ccc(S(=O)(=O)NC2CCS(=O)(=O)C2)cc1 (stereo not given)	none (no result: MEKK2mut PB1 HTS, MEKK3 PB1 HTS, MEKK2 WT-MEK5)
O=C(NC1CCCC1)c1ccccc1OCc1ccccc1	MEKK3 PB1 HTS 63[inhibitor] | MEKK2wt confirm inactive | MEKK2mut confirm inactive | MEKK3-MEK5 inh inactive
c1ccc(C[C@H]2CN=C(Nc3ccccc3)N2CCC2CCCC2)cc1	none (no result: MEKK2mut PB1 HTS, MEKK3 PB1 HTS, MEKK2 WT-MEK5)
O=C1CCCc2c1sc1nc3n(c(=O)c21)CCCCC3	MEKK2 WT-MEK5 139.0 | MEKK2wt confirm inactive | MEKK2mut confirm inactive | MEKK3-MEK5 inh inactive
CC(C)c1ccc(NC(=S)NNC(=O)c2cccs2)cc1	none
O=C(CCCCn1c(=O)[nH]c2ccccc2c1=O)NC1CCN(Cc2ccccc2)CC1	none
C#CCOCCOCCOCCNc1nc(N2CCN(C(=O)[C@H](CCC(=O)O)n3cc([C@@H](N)CCCCN)nn3)CC2)nc(N2CCN(C(=O)[C@H](CCC(=O)O)n3cc([C@@H](N)CCCCN)nn3)CC2)n1	none (no result: MEKK2mut PB1 HTS, MEKK3 PB1 HTS, MEKK2 WT-MEK5)
CCC1OC2(C)OC(=N)C1(C#N)C(C#N)(C#N)C2c1ccccc1 (stereo not given)	none
O=[N+]([O-])c1c(NCCO)cc(N2CCCCCC2)c2nonc12	none
Nc1c(C(=O)C2CC2)sc2nc(-c3cccs3)cc(C(F)(F)F)c12	MEKK2 WT-MEK5 59[inhibitor] | MEKK2wt confirm inactive | MEKK2mut confirm inactive | MEKK3-MEK5 inh inactive
CCc1cc(C(=O)N=Nc2c(O)[nH]c3c(Br)cc(Br)cc23)c2ccccc2n1	MEKK3 PB1 HTS 139 | MEKK2wt confirm inactive | MEKK2mut confirm inactive | MEKK3-MEK5 inh inactive
CCn1ncc(CN2CCC(C(=O)Nc3cccc(-c4cccc(F)c4)c3)CC2)c1C	none
Cc1nc2cc(F)ccc2n1C1CCN(S(=O)(=O)c2ccccc2)CC1	none
COc1ccc(C)cc1Nc1n[n+](-c2ccccc2)c(-c2ccc(N(C)C)cc2)s1	MEKK2mut PB1 HTS 46.0, MEKK2 WT-MEK5 142.0 | MEKK2wt confirm inactive | MEKK2mut confirm inactive | MEKK3-MEK5 inh inactive
Cn1c(O)c(C2=c3ccccc3=NC2=O)[nH]c1=S	MEKK3 PB1 HTS 75[inhibitor] | MEKK2wt confirm inactive | MEKK2mut confirm inactive | MEKK3-MEK5 inh inactive
CN1CCN(CCC(=O)Nc2ccc(C3CCCC3)cc2)CC1	MEKK2 WT-MEK5 142 | MEKK2wt confirm inactive | MEKK2mut confirm inactive | MEKK3-MEK5 inh inactive
Cc1ccc(S(=O)(=O)N2CCCN(S(=O)(=O)c3ccc(C)cc3)CC2)cc1	MEKK3 PB1 HTS 36[inhibitor] | MEKK2wt confirm inactive | MEKK2mut confirm inactive | MEKK3-MEK5 inh inactive
CN1CCN(C(=O)CSc2ccc(Cl)cc2)CC1	MEKK3 PB1 HTS 75.0[inhibitor] | MEKK2wt confirm inactive | MEKK2mut confirm inactive | MEKK3-MEK5 inh inactive
CC1CN(C(=O)c2ccc(Oc3ccccc3)cc2)CC(C)O1 (stereo not given)	MEKK3 PB1 HTS 70[inhibitor] | MEKK2wt confirm inactive | MEKK2mut confirm inactive | MEKK3-MEK5 inh inactive
O=[N+]([O-])c1ccc(N/N=C/c2ccccc2O)cc1	none
O=C(COC(=O)c1nc(Cl)ccc1Cl)NCc1ccc(Cl)cc1	none (no result: MEKK2mut PB1 HTS, MEKK3 PB1 HTS, MEKK2 WT-MEK5)
OC[C@@H](O)C1OC2NC(=S)OC2C1O (stereo not given in full)	none
COc1ccc(CCn2c(NN=C3CCCCC3)nc3c2c(=O)[nH]c(=O)n3C)cc1	MEKK3 PB1 HTS 65[inhibitor], MEKK2 WT-MEK5 57[inhibitor] | MEKK2wt confirm inactive | MEKK2mut confirm inactive | MEKK3-MEK5 inh inactive
Cc1cccc(CSc2nc3c(c(=O)[nH]2)CCC3)c1	MEKK3 PB1 HTS 134 | MEKK2wt confirm inactive | MEKK2mut confirm inactive | MEKK3-MEK5 inh inactive
